Screening results deposited in PubChem by several laboratories.
FID counter = counter-screen for HCV NS3 helicase inhibitors: DNA intercalator displacement; DNA fluorescent intercalator displacement, fluorescence; 290,000 compounds, 0.17% hits; inhibition, % at 7.9 µM; AID 1845; in the data active = inhibition above about 37%;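 note: 0% = vehicle and 100% = reference compound; higher means more ethidium bromide displaced from hairpin DNA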
HSF-1 act = increases HSF-1 driven luciferase reporter signal | NIH3T3-HGL HSF-1 luciferase reporter, MG132, 8 h; 100% = twice DMSO control signal | 300,000 compounds, 1.7% hits | activation, % at 9 µM;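 active = mean replicate activation of at least 50% with a set share of replicates each reaching 50%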;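 note: 0% = median of the neutral control wells and 100% = twice that signal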
HCV core dimer = blocks dimerization of HCV core protein; inhibition, % at 5 µM; 300,000 compounds, 0.33% hits; TR-FRET GST/Flag-core106 dimerization, 1536-well;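 active = inhibition above the mean of all tested compounds plus 3 SD, set per screening campaign, cut at about 45% in these data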
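System: GST-tagged and Flag-tagged HCV core protein residues 1-106 / Input: core106 proteins, GST 13.5 nM and Flag 17 nM / Buffer or medium: KF-containing HEPES buffer, pH 7.45, DTT, CHAPS, BSA / Probe or stimulus: Eu-anti-GST and XL665-anti-Flag labelled anti-tag antibodies / Schedule: 4 h, 22.5 °C incubation / Technique: TR-FRET 671 and 617 nm emission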
HSF1 inh = HSF1 inhibition; NIH3T3-HGL HSE-luciferase, MG132-induced, luminescence 8 h; stronger effect = lower value; activity change, negative = inhibition, % at 7.5 µM (by protocol); 300,000 compounds, 0.77% hits; AID 2098;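 active = more than half of replicate wells show activity change below -50%, luminescence cut by over half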;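 note: luciferase reports HSF-1 transcriptional activity via heat shock element; 0% = median of DMSO wells and -100% = zero luminescence signal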
HSP90 inh = HSP90 refolding inhibition in rabbit reticulocyte lysate | luciferase refolding luminescence, 3 h | inhibition, % at 5.6 µM | 290,000 compounds, 0.91% hits | AID 1789;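 active = inhibition above the screen-wide mean plus 3 SD, computed separately per campaign, cut at about 16% in these data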;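 note: 0% = DMSO wells and 100% = 60 µM geldanamycin wells; inhibitors lower the luminescence because luciferase stays unfolded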
HCV NS3 hel inh = inhibitors of Hepatitis C virus NS3 helicase | NS3 helicase DNA unwinding, Cy5 molecular beacon fluorescence | inhibition, % at 10.9 µM | 290,000 compounds, 0.56% hits | AID 1800;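 active = inhibition above the mean of all tested compounds plus 3 SD, set per campaign, cut at about 35% in these data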;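 note: 0% = DMSO wells and 100% = thioflavine S control wells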
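test system = hepatitis C virus NS3 helicase domain fragment enzyme | reagent = annealed dual-labelled DNA beacon duplex, ATP-started | times = 1 h at 25 °C | detection = Cy5 fluorescence, 0 and 60 min reads | read-out basis = percent inhibition from t60/t0 fluorescence ratio | control set = DMSO and thioflavine S | replication = one well per compound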
Active calls of the source: *; · = no result shown. Sampled rows, rich in hits. Any-hit rate of the full collection: about 3.9%.

SMILES | FID counter | HSF-1 act | HCV core dimer | HSF1 inh | HSP90 inh | HCV NS3 hel inh
O=C(CCN1C(=O)C2CC=C(Cl)CC2C1=O)NCc1ccco1 (centres undefined) | 1 | -15 | -4 | -1 | 1 | 11
CSc1ncccc1C(=O)OCC(=O)c1cc(C)n(CC2CCCO2)c1C (centres undefined) | -24 | -58 | 7 | -52* | 4 | 9
CCc1cc(C=NC2CCCCC2)c(O)s1 | -3 | -63 | 0 | -56* | 3 | 2
CCCCCc1ccc(-c2ccc(/C=C/C(=O)O)cc2)nc1 | -43 | -42 | -1 | -36 | 14 | 21
CC(C)OCCCN1C(=O)c2[nH]nc(-c3ccccc3O)c2C1c1cccc(Cl)c1 (centres undefined) | -31 | -1 | 20 | 13 | 4 | 2
Fc1ccc(-c2csc(-c3cccnc3)n2)cc1F | -13 | 30 | 1 | 1 | -1 | -4
O=C(/C(=N/N=C/c1ccc(O)c(O)c1)c1ccccc1)c1ccccc1 | -8 | 90* | -9 | 36 | -3 | 2
CC(C)CCNC(=O)c1ccc2c(SCC(=O)O)c3c(nc2c1)CCC3 | -42 | -89 | 3 | -86* | 0 | 11
CC12CCC(=O)N1C(C(=O)Nc1ccccc1F)CS2 (centres undefined) | · | 27 | -3 | 4 | · | ·
O=C(O)CNS(=O)(=O)Cc1ccccc1 | 3 | -3 | 4 | -4 | 7 | 1
COc1cc2cnncc2cc1OC | -1 | 20 | 5 | -13 | 3 | 19
Cc1ccc(C(=O)COC(=O)c2cn3ccccc3n2)cc1 | -5 | 62* | 1 | 32 | -1 | 5
COC(=O)C1CCN(C(=O)c2ccc3nccnc3c2)CC1 | -7 | -10 | · | -1 | -4 | -2
Cc1ccc(CC2SC(N=C(N)N)=NC2=O)cc1 (centres undefined) | -10 | 81* | -10 | 34 | -2 | 10
CCN(CCCNC(=O)CCc1nc(-c2ccc(C)cc2)no1)c1cccc(C)c1 | -11 | 59* | -11 | 57 | -2 | -19
CC(C)(C)NC(=O)c1ccc2c(c1)N(CC(=O)N1CCCCC1)C(=O)C(C)(C)O2 | -33 | 66* | -8 | 26 | 4 | 7
CCN1CCCC1CN(Cc1cc2ccc(C)cc2[nH]c1=O)C(=S)Nc1cccc(OC)c1 (centres undefined) | 3 | 60* | 2 | 14 | 6 | -36
O=C(O)c1ccc(C(=O)c2ccc3c(c2)C(=O)N(CC2CCCO2)C3=O)cc1 (centres undefined) | -10 | 6 | -4 | -4 | -4 | 0
O=C(CCN1C(=O)/C(=C/c2ccccc2)SC1=S)Nc1ccccn1 | 2 | 4 | 8 | 8 | -1 | 35
N#CC1=C(N)OC2=C(CC/C2=C\c2ccccc2Cl)C1c1ccccc1Cl (centres undefined) | -17 | 9 | 15 | 3 | 1 | 25
COP(=O)(OC)c1nc(-c2cccc3ccccc23)oc1NCc1ccccc1 | -19 | 87* | 4 | 25 | -4 | -6
CCOC(=O)c1ccc(CN2C(=O)c3ccccc3S2(=O)=O)cc1 | -22 | 14 | -1 | 5 | -2 | -5
C=CCC(C)(NCc1ccccc1)c1ccco1 (centres undefined) | 8 | 13 | 4 | -1 | 1 | -1
CSc1ccc(C2c3[nH]c4ccccc4c3CCN2C(=O)c2cc(C)n(C)n2)cc1 (centres undefined) | -26 | 53* | 14 | 37 | 0 | -3
O=C(COC(=O)c1ccc2c(c1)C(=O)N(Cc1ccncc1)C2=O)Nc1ccccc1[N+](=O)[O-] | -22 | 13 | 54* | -2 | 4 | 24
SMILES | FID counter | HSF-1 act | HCV core dimer | HSF1 inh | HSP90 inh | HCV NS3 hel inh
N#C/C(=C\c1ccc(N2CCOCC2)o1)c1ccccc1 | -8 | 39 | -17 | 28 | 2 | 7
Cc1ccc(N=N/C(=C\O)C(=O)c2ccc(Cl)cc2)cc1 | -20 | -64 | 10 | -64* | 3 | 0
CN(CC1CCOCC1)C(=O)c1ccc2nc(Cc3cccc(Cl)c3)oc2c1 | -47 | -5 | -8 | 6 | -7 | -3
O=C(Nc1cccc(Cl)c1)c1ccc(S(=O)(=O)NCC2CCCO2)cc1 (centres undefined) | -14 | -91 | 0 | -88* | -5 | -6
CCN(CCCNC(=O)C1CCC(=O)N1Cc1ccc(C)cc1)c1cccc(C)c1 (centres undefined) | -14 | 85* | -7 | 59 | 2 | 0
CCOc1ccc(NC(=O)C(CC)n2nc(C)c3c(C)n(-c4ccccc4)nc3c2=O)cc1 (centres undefined) | -49 | -1 | 12 | -1 | -1 | -2
COc1ccc(N=Cc2ccc(-c3ccccc3)o2)cc1 | -1 | -1 | -1 | -3 | 0 | 1
c1ccc(NCC2OCc3ccccc3CO2)cc1 | -3 | 31 | -10 | 15 | -3 | -16
CCOC(=O)C1=C(CSc2nc(-c3ccccc3)ccc2C#N)OC(N)=C(C#N)C1c1ccccc1 (centres undefined) | -21 | -22 | 53* | -16 | 3 | 16
CC(C)CC(NS(=O)(=O)c1ccccc1)C(=O)O (centres undefined) | 3 | 2 | 5 | -3 | 5 | -1
CCCCCCC(=O)Nc1nc(C)c(-c2csc(Nc3cc(OC)ccc3OC)n2)s1 | 0 | -54 | -6 | -39 | -2 | 2
Cc1ccc(CN2CCN(Cc3cc4ccccc4o3)CC2CCO)cc1 (centres undefined) | 2 | -82 | -3 | -75* | 3 | -28
O=C(NC(=S)NCCC1=CCCCC1)c1ccco1 | -11 | 62* | -1 | 27 | 0 | 0
CSc1ccc(C2C(C#N)=C(N)Oc3c2ccc(=O)c2c(C)oc(C)c32)cc1 (centres undefined) | -30 | 0 | 78* | -1 | 0 | 29
CCOC(=O)N1CCN(S(=O)(=O)c2cccs2)CC1 | 0 | -18 | -7 | -9 | 0 | 2
COc1cc(NC(=O)c2cc3c(C)nc4ccccc4c3o2)cc(OC)c1OC | -32 | -52 | 8 | -51* | 0 | -3
COc1ccccc1C(C(=O)NC1CCCC1)N(C(=O)c1csnn1)C1CC1 (centres undefined) | -23 | 17 | -10 | 12 | -2 | 15
CC(C)NC(=O)CSc1ccccc1C(=O)NNC(=O)Cn1ccc(C(F)(F)F)n1 | · | 6 | -1 | 2 | · | ·
O=C(CCl)Nc1cccc(Oc2cnccn2)c1 | -3 | 8 | 13 | -3 | 1 | -5
O=C(NCCc1c[nH]c2ccccc12)C(=O)c1c[nH]c2ccccc12 | 3 | 32 | -4 | 8 | -4 | -28
Cc1ccc(C(=O)NC(C#N)=C(Cl)Cl)cc1 | -3 | 151* | · | 93 | 1 | -9
